TAAR1 agonist – agonists of human TAAR1; Q96RJ0; CHO RD-HGA16 TAAR1, Fluo-8 calcium fluorescence; vehicle wells 0%, saturating PEA agonist 100%; 360,000 compounds, 0.99% hits; activation, % at 3 µM;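 active = activation above the mean activation of all test compounds in the run plus 3 SD, cut at about 38% in these data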
Target sequence (Q96RJ0 whole entry, looked up): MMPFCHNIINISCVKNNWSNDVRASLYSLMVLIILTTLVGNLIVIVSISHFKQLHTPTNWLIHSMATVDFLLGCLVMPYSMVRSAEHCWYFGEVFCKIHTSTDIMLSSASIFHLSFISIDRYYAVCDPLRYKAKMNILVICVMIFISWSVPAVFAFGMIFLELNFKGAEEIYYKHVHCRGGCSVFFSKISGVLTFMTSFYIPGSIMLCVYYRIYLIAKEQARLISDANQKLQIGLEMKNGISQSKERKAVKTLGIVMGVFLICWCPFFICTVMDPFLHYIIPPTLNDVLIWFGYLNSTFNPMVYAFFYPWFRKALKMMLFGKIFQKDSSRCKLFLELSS
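Test system: RD-HGA16 (CHO) cells co-expressing Gα16 and hTAAR1 | Doses: Single dose, 3 µM | Schedule: 17-24 h seeding, 75 min 37 °C dye, 30 min RT | Evaluation: % activation from peak over basal fluorescence ratio, DMSO-to-PEA scaled | Technique: Kinetic Fluo-8 calcium fluorescence | Benchmarks: Low control DMSO, high control PEA (EC100)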
CHO parental Ca – counter-screen: ATP calcium response change in parental CHO cells | AID 463079 | parental CHO-K1, ATP-induced calcium, Fluo-8 fluorescence | 330,000 compounds, 0.63% hits | inhibition, % at 5.6 µM;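 active = inhibition above that plate's mean sample inhibition plus 3 SD, cut at about 26% in these data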;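 note: 0% = ATP-challenged DMSO wells and 100% = DMSO wells without ATP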
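Assay system: untransfected parental CHO cell line. Also added: ATP agonist challenge. Dosing: one dose, 5.6 µM nominal. Measured by: Fluo-8 fluorescence. Read-out: % inhibition. Benchmarks: ATP wells versus no-ATP DMSO wells. Repeats: no replicates.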
OX1R antag-1 – antagonists of human orexin 1 receptor (OX1R); O43613; OX1R-expressing cells, FRET antagonist read-out; inhibition, % at 6.6 µM; 330,000 compounds, 1.8% hits; AID 485270; in the data active = inhibition mostly above about 38%, no sharp cut-off; inactive = mostly below about 40%;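 note: 0% = agonist challenge alone and 100% = reference antagonist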
Target sequence (O43613 whole entry, looked up): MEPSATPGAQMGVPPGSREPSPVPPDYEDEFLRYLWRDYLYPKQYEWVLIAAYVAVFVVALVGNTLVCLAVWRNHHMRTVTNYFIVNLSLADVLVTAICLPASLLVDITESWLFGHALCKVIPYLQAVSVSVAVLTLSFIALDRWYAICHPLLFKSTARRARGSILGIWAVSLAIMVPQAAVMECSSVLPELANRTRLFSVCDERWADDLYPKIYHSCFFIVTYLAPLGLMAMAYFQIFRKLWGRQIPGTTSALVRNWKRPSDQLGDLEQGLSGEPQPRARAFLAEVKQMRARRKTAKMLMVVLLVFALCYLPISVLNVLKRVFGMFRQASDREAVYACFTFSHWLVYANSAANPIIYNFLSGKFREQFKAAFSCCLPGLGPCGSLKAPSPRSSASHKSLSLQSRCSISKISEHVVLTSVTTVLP
OX1R antag-2 – human HCRTR1 antagonism; CHO/OX1R cells, Fluo-8 calcium fluorescence, orexin A; inhibition, % at 5 µM; 330,000 compounds, 0.43% hits;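 active = inhibition above its plate's threshold, mean inhibition of all tested compounds on the plate plus 3 SD, cut at about 37% in these data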;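 note: 0% = orexin A challenge wells and 100% = SB-334867-A antagonist wells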
GPR7 antag – human neuropeptides B/W receptor 1 antagonism. inhibition, % at 4.4 µM. AID 1861. 290,000 compounds, 1.1% hits. GPR7-expressing cells, fluorescence antagonist assay. P48145; in the data active = inhibition above about 16%, passing the limit was not always enough;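 note: cells stimulated with the agonist NPW; 0% = agonist with vehicle and 100% = vehicle without agonist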
TAAR1 antag – antagonists of human TAAR1 | CHO RD-HGA16 TAAR1, Fluo-8 calcium fluorescence, antagonist | 360,000 compounds, 1.5% hits | AID 624466 | inhibition, % at 3 µM | Q96RJ0;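 active = inhibition above a per-plate cutoff, the mean inhibition of test compounds on that plate plus 3 SD, cut at about 49% in these data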;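 note: 0% = DMSO plus EC80 beta-PEA response and 100% = DMSO alone without agonist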
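test system = CHO RD-HGA16 cells bearing hTAAR1 | replication = singlicate | controls = DMSO-only wells and EC80 β-PEA-stimulated wells | reagent = EC80 β-phenethylamine stimulus | read-out basis = percent inhibition of PEA-evoked calcium signal, max/basal emission ratio | schedule = seeding 17-24 h prior, 75-min 37 °C, 30-min RT dye loading | signal = kinetic Fluo-8 calcium fluorescence measurement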
TAAR1 ag conf – human TAAR1 agonism, confirmed; shares compounds with TAAR1 agonist; CHO RD-HGA16 TAAR1, Fluo-8 calcium fluorescence; scaled: DMSO 0%, maximal phenethylamine 100%; activation, % at 3 µM; 2,400 compounds, 82% hits; AID 651783;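 active = activation above a cutoff set at the run's mean compound activation plus 3 SD, cut at about 39% in these data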
Ga16 ag counter – counter-screen for TAAR1 agonists: nonselective agonists in parental cells; 2,400 compounds, 50% hits; CHO-Ga16 parental, Fluo-8 calcium fluorescence; normalized to maximal ATP response, DMSO zero; shares compounds with TAAR1 agonist; activation, % at 3 µM;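 active = activation above the run cutoff, the mean activation over all tested wells plus 3 SD, cut at about 12% in these data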;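 note: 0% = DMSO wells and 100% = maximal ATP response on the peak over basal ratio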
TAAR1 desens – counter-screen for human TAAR1 agonists: agonists that desensitize TAAR1; shares compounds with TAAR1 agonist; CHO RD-HGA16 hTAAR1, Fluo-8 calcium, beta-PEA response inhibition; inhibition, % at 3 µM; 2,400 compounds, 46% hits;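 active = inhibition above the run cutoff, the mean inhibition of all test compounds plus 3 SD, cut at about 49% in these data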;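 note: beta-PEA stimulus applied at its EC80; loss of beta-PEA calcium signal after compound pretreatment read as receptor desensitization; 0% = DMSO with beta-PEA at EC80 and 100% = DMSO alone without agonist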
Ga16 antag count – nonselective Ga16 antagonist in TAAR1 agonist counter-screen | shares compounds with TAAR1 agonist | CHO-Ga16 ATP-induced calcium, Fluo-8 fluorescence | inhibition, % at 3 µM | 2,400 compounds, 39% hits | AID 651952;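 active = inhibition above the plate's mean compound inhibition plus 3 SD, computed per plate, cut at about 22% in these data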;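 note: 0% = EC80 ATP with DMSO and 100% = DMSO wells without ATP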
An asterisk follows results filed as active; x = no result shown. An excerpt weighted towards active compounds, which were near 4.6% of everything screened.

SMILES | TAAR1 agonist | CHO parental Ca | OX1R antag-1 | OX1R antag-2 | GPR7 antag | TAAR1 antag | TAAR1 ag conf | Ga16 ag counter | TAAR1 desens | Ga16 antag count
O=C(COc1ccccc1Cl)Nc1ccccc1C(=O)N1CCCCC1 | 0 | -22 | 17 | -32 | -19 | -7 | x | x | x | x
O=C(/C=C/[C@H]1O[C@@H](n2ccc(=O)[nH]c2=O)[C@H](O)[C@@H]1O)N1CCN(Cc2ccc(F)cc2)CC1 | 1 | x | x | x | x | -15 | x | x | x | x
CC1(Oc2cccc(C#N)c2)CCN(Cc2csc3ccccc23)C1 (centres undefined) | 7 | x | x | x | x | -14 | x | x | x | x
Cn1c(CC(=O)Nc2ccc(Cl)c(Cl)c2)n[nH]c1=S | 2 | 1 | 10 | 6 | 1 | 5 | x | x | x | x
NC(=O)[C@@H]1CCCN1C(=O)[C@H]1O[C@@H](n2ccc(N)nc2=O)[C@H](O)[C@@H]1O | 2 | x | x | x | x | 5 | x | x | x | x
CN(Cc1ccco1)C(=O)[C@@H](Cc1ccccc1)NC(=O)[C@H]1O[C@@H](n2ccc(=O)[nH]c2=O)[C@H](O)[C@@H]1O | 1 | x | x | x | x | -28 | x | x | x | x
COc1ccccc1Cc1c(-c2ccco2)nc2ccc(C)cn12 | 3 | x | x | x | x | 12 | x | x | x | x
CCSc1nc(-c2cccnc2)ccc1C#N | -2 | 1 | 23 | -11 | -7 | 8 | x | x | x | x
CCCN1C(=O)c2cccc3c(N4CCCCC4)ccc(c23)C1=O | 19 | -5 | 7 | 4 | 11 | -11 | x | x | x | x
O=C(NCCCn1ccnc1)/C(=C/c1ccccc1)NC(=O)c1ccccc1 | 1 | 12 | 15 | -2 | 4 | -7 | x | x | x | x
CC(=O)Nc1ccc(NC(=O)c2ccc(-c3ccccc3Cl)o2)cc1 | 58* | x | x | x | x | 54* | 40* | 43* | 57* | 38*
CCOc1ccc(C=NCC(O)c2ccccc2)cc1 (centres undefined) | 94* | -8 | 5 | -4 | 0 | 76* | 106* | 1 | 88* | -1
CSCCC(NS(=O)(=O)c1ccc(C)cc1C)C(=O)Nc1cccnc1 (centres undefined) | 0 | -4 | 12 | -2 | x | -10 | x | x | x | x
Cn1cccc1/C=C1\CCC/C(=C\c2cccn2C)C1=O | 165* | 70* | 25 | 93* | -7 | 88* | 33 | 36* | 36 | 46*
CC(CCc1ccccc1)NC(=O)C(=O)NCCc1ccccc1 (centres undefined) | 49* | -13 | 23 | -14 | 3 | 8 | 88* | 21* | 36 | 17
Cc1ccc(COn2c(-c3ccc(Cl)cc3)nc3ccc([N+](=O)[O-])cc32)cc1 | 34 | -7 | 13 | -1 | 2 | 27 | x | x | x | x
COC(=O)c1ccc(NS(=O)(=O)c2cc3c4c(c2)CCN4C(=O)CC3)cc1 | 2 | -23 | 23 | -17 | x | -20 | x | x | x | x
COc1ccc(C23CC4CC(CC(C4)C2)C3)cc1C(=O)NCCN(C)C | 46* | -6 | 4 | -11 | 5 | 3 | 54* | 21* | 22 | 13
CN(CCO)c1ncnc2c1sc1nc(N3CCOCC3)c3c(c12)CCC3 | 1 | -8 | 7 | 11 | -2 | -32 | x | x | x | x
N/C(Cc1cccc2ccccc12)=N\OC(=O)c1ccc2c(c1)OCO2 | 74* | -10 | 18 | -13 | -12 | 49* | 16 | 1 | 7 | 10
Cc1ccc(C)c(N2CCN(C(C(=O)NC3CCCC3)C(C)C)CC2)c1 (centres undefined) | -1 | x | x | x | x | -13 | x | x | x | x
CN1/C(=C\C=C2/SC(=S)NC2=O)C(C)(C)c2ccccc21 | 289* | 95* | 20 | 99* | 20 | 109* | 70* | 85* | 85* | 86*
CCCCCCCCN1C(=O)[C@H](CC(=O)N2CCCCC2)C[C@@]2(C(=O)OC)CCCCC=C12 | 3 | x | x | x | x | -16 | x | x | x | x
COc1ccc(CCC(C)NCCc2ccc(Cl)cc2Cl)cc1 (centres undefined) | 48* | 0 | 7 | -18 | 12 | 36 | 48* | 22* | 43 | 24*
O=C(Nc1ccc(N2CCCCC2)c(Cl)c1)c1ccc(N2CCOCC2)c([N+](=O)[O-])c1 | 6 | -12 | 14 | 9 | -3 | 25 | x | x | x | x
SMILES | TAAR1 agonist | CHO parental Ca | OX1R antag-1 | OX1R antag-2 | GPR7 antag | TAAR1 antag | TAAR1 ag conf | Ga16 ag counter | TAAR1 desens | Ga16 antag count
O=C(CNC(=O)c1ccccc1Br)N/N=C/c1ccccc1O | 47* | -13 | 29 | -11 | -9 | 24 | 67* | 3 | 40 | 7
COC(=O)C1=C(C)N(Cc2ccc(C(F)(F)F)cc2)C(=NCc2ccccc2)NC1c1cccc(F)c1 (centres undefined) | 40* | x | x | x | x | 66* | 30 | 18* | 48 | 39*
CN(C)CCCN(C(=O)COc1ccccc1)c1nc2ccc(F)cc2s1 | 11 | -13 | 8 | -30 | -12 | 0 | x | x | x | x
COC(=O)c1cc2c(c3c4ccccc4n(S(=O)(=O)c4ccc(OC)cc4)c13)C(=O)N(Cc1ccc(C(F)(F)F)cc1)C2 | -1 | x | x | x | x | -18 | x | x | x | x
CC(=O)c1ccc(NC(=O)Nc2ccccc2)cc1 | 54* | -4 | 14 | -6 | 12 | 15 | 68* | 11 | 55* | 14
Cc1nc(N)sc1C(=O)N/N=C/c1ccccc1[N+](=O)[O-] | 9 | -10 | 31 | -15 | 8 | 3 | x | x | x | x
CC(=O)Oc1ccc(NC(=O)Cc2ccccc2)cc1 | 1 | 4 | 3 | -20 | 5 | 2 | x | x | x | x
O=C(NCc1ccc2c(c1)CCO2)Nc1cccc(C(F)(F)F)c1 | 2 | 2 | 22 | 5 | -6 | -5 | x | x | x | x
CSCC[C@H](NC(=O)COc1ccc(Cl)cc1)C(=O)N1CCC2(CC1)NCCc1[nH]cnc12 | 52* | -20 | -4 | -12 | -3 | 3 | 1 | 0 | -4 | -5
COC(=O)c1sc(NC(=S)NC(=O)c2ccccc2C)nc1C | 43* | -11 | 15 | -20 | -6 | 29 | 83* | 54* | 61* | 34*
CC1Cc2ccccc2N1C(=O)CN1C(=O)NC(C)(c2ccc3c(c2)OCCO3)C1=O (centres undefined) | 53* | -14 | 10 | -17 | 13 | -5 | 43* | 9 | 4 | 9
O=C(Nc1cccnc1)c1ccc(-c2cc(Cl)ccc2Cl)o1 | 73* | -32 | 12 | -29 | -5 | 15 | 40* | 43* | 40 | 19
NC(c1ccccc1)c1csc(NC(=O)NCCc2ccccc2)n1 (centres undefined) | 62* | x | x | x | x | 11 | 28 | 5 | 16 | 15
COc1ccc(CCNC(=O)/C=C/C(=O)O)cc1 | 62* | 3 | 3 | -12 | -7 | 30 | 81* | 2 | 50* | 5
COc1ccccc1CNS(=O)(=O)c1c(C)[nH]c(C)c1C(=O)N1CCCC1 | 2 | -3 | 20 | -12 | -15 | -37 | x | x | x | x
